The values below come from ChEMBL document CHEMBL6092129, “Inhibiting SARS-CoV-2 viral entry by targeting spike:ACE2 interaction with O-modified quercetin derivatives” (RSC Med Chem, 2024).

As a reminder, the inhibition is the share of the control response that was lost under treatment. The term IC50 denotes the concentration that gives 50% inhibition. Low readings indicate inhibition by little substance, high ones a need for much substance.

The target of data set [1] is T1, Spike glycoprotein/Angiotensin-converting enzyme 2 (Severe acute respiratory syndrome coronavirus 2) (UniProt Q9BYF1+P0DTC2). Description: Inhibition of SARS CoV-2 S1 RBD/biotinylated ACE2 (unknown origin) protein-protein interaction at 100 uM preincubated with S1 protein for 60 mins followed by addition of ACE2 protein measured after 60 mins by ELISA relative to control. The data set is classed as protein assay. Particulars: time 120.0 min. The essentials: (§1)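 SARS-CoV-2 S1 RBD coated at 2 µg/mL (60 min, 37 °C), then blocked with 1% BSA in PBS pH 7.2–7.4 (30 min, 37 °C). Compound (0.8, 4.0, 20.0 or 100.0 µM) incubated 60 min at 37 °C with 0.05% DMSO–PBS vehicle control. Biotin-ACE2 solution (0.5 µg/mL) added for 60 min, then ExtrAvidin-peroxidase (40 min) and OPD (10 min, RT, dark), read at 450 nm. Three trials; IC50 from four-parameter fit (bottom 0, Hill slope 1).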
A general note: In an ELISA, binding on a coated surface is turned into a signal by an enzyme label.

In data set [2] the target is T1, Spike glycoprotein/Angiotensin-converting enzyme 2 (Severe acute respiratory syndrome coronavirus 2). Description: Inhibition of SARS CoV-2 S1 RBD/biotinylated ACE2 (unknown origin) protein-protein interaction at 0.8 uM preincubated with S1 protein for 60 mins followed by addition of ACE2 protein measured after 60 mins by ELISA relative to control. The data set is classed as protein assay. Particulars: time 120.0 min. The essentials:
as §1

Data set [3] has as its system H9c2. Description: Cardiotoxicity against rat H9c2 cells at 30.22 ppm incubated for 30 mins by LDH release based CytoTox 96 assay relative to control. Particulars: h9c2, 0.5 h. The data set is classed as toxicity, cell-based. A general note: LDH in the medium is a marker of cell lysis.
Data set [4] deals with T1, Spike glycoprotein/Angiotensin-converting enzyme 2 (Severe acute respiratory syndrome coronavirus 2). Description: Inhibition of SARS CoV-2 S1 RBD/biotinylated ACE2 (unknown origin) protein-protein interaction at 100 uM preincubated with S1 protein for 60 mins followed by addition of ACE2 protein measured after 60 mins by ELISA. Type of data set: protein assay. Particulars: time 120.0 min. Summed up:
as §1

The nature of data set [5]: Hepatotoxicity against human HepG2 cells at 30.22 ppm incubated for 30 mins by LDH release based CytoTox 96 assay relative to control. Type of data set: toxicity, cell-based. Particulars: hepg2, 0.5 h.
Data set [6] deals with HK-2. Description: Nephrotoxicity against human HK-2 cells at 30.22 ppm incubated for 30 mins by LDH release based CytoTox 96 assay relative to control. Type of data set: toxicity, cell-based. Particulars: hk-2, 0.5 h.
Data set [7] can be described thus: Hepatotoxicity against human HepG2 cells at 1.54 ppm incubated for 30 mins by LDH release based CytoTox 96 assay relative to control. Particulars: hepg2, 0.5 h. The data set is classed as toxicity, cell-based.
The subject of data set [8] is H9c2. Description: Cardiotoxicity against rat H9c2 cells at 1.54 ppm incubated for 30 mins by LDH release based CytoTox 96 assay relative to control. The data set is classed as toxicity, cell-based. Particulars: h9c2, 0.5 h.
Data set [9] concerns HK-2. The data set can be described thus: Nephrotoxicity against human HK-2 cells at 1.54 ppm incubated for 30 mins by LDH release based CytoTox 96 assay relative to control. The data set is classed as toxicity, cell-based. Conditions: hk-2, 0.5 h.
Data set [10] deals with Spike glycoprotein/Angiotensin-converting enzyme 2 (Severe acute respiratory syndrome coronavirus 2, UniProt P0DTC2+Q9BYF1). The data set can be described thus: (§2) Inhibition of SARS CoV-2 S1 RBD/biotinylated ACE2 (unknown origin) protein-protein interaction preincubated with S1 protein for 60 mins followed by addition of ACE2 protein measured after 60 mins by ELISA. The data set is classed as protein assay. The essentials: as §1

In data set [11] the target is T1, Spike glycoprotein/Angiotensin-converting enzyme 2 (Severe acute respiratory syndrome coronavirus 2). The data set is described as §2. Type of data set: protein assay. Conditions: time 120.0 min. Summed up: as §1
For data set [12], the system named is H9c2. The data set can be described thus: Cardiotoxicity against rat H9c2 cells at 4.71 ppm incubated for 30 mins by LDH release based CytoTox 96 assay relative to control. The data set is classed as toxicity, cell-based. Conditions: h9c2, 0.5 h.
The nature of data set [13]: Hepatotoxicity against human HepG2 cells at 4.71 ppm incubated for 30 mins by LDH release based CytoTox 96 assay relative to control. Type of data set: toxicity, cell-based. Particulars: hepg2, 0.5 h.
The subject of data set [14] is HK-2. The data set can be described thus: Nephrotoxicity against human HK-2 cells at 4.71 ppm incubated for 30 mins by LDH release based CytoTox 96 assay relative to control. Conditions: hk-2, 0.5 h. The data set is classed as toxicity, cell-based.
Data set [15] deals with HK-2. The data set can be described thus: Nephrotoxicity against human HK-2 cells at 1.03 ppm incubated for 30 mins by LDH release based CytoTox 96 assay relative to control. The data set is classed as toxicity, cell-based. Conditions: hk-2, 0.5 h.
The nature of data set [16]: Hepatotoxicity against human HepG2 cells at 1.03 ppm incubated for 30 mins by LDH release based CytoTox 96 assay relative to control. Type of data set: toxicity, cell-based. Conditions: hepg2, 0.5 h.
The subject of data set [17] is H9c2. Description: Cardiotoxicity against rat H9c2 cells at 1.03 ppm incubated for 30 mins by LDH release based CytoTox 96 assay relative to control. The data set is classed as toxicity, cell-based. Conditions: h9c2, 0.5 h.
Data set [18] can be described thus: Hepatotoxicity against human HepG2 cells at 2.07 ppm incubated for 30 mins by LDH release based CytoTox 96 assay relative to control. Particulars: hepg2, 0.5 h. Type of data set: toxicity, cell-based.
Data set [19] relates to H9c2. The data set can be described thus: Cardiotoxicity against rat H9c2 cells at 2.07 ppm incubated for 30 mins by LDH release based CytoTox 96 assay relative to control. Conditions: h9c2, 0.5 h. Type of data set: toxicity, cell-based.
The subject of data set [20] is HK-2. Description: Nephrotoxicity against human HK-2 cells at 2.07 ppm incubated for 30 mins by LDH release based CytoTox 96 assay relative to control. Particulars: hk-2, 0.5 h. The data set is classed as toxicity, cell-based.
In data set [21] the test system is H9c2. The data set can be described thus: Cardiotoxicity against rat H9c2 cells at 12.09 ppm incubated for 30 mins by LDH release based CytoTox 96 assay relative to control. Type of data set: toxicity, cell-based. Conditions: h9c2, 0.5 h.
The test system of data set [22] is HK-2. Description: Nephrotoxicity against human HK-2 cells at 12.09 ppm incubated for 30 mins by LDH release based CytoTox 96 assay relative to control. The data set is classed as toxicity, cell-based. Conditions: hk-2, 0.5 h.
Data set [23] is described as follows: Hepatotoxicity against human HepG2 cells at 12.09 ppm incubated for 30 mins by LDH release based CytoTox 96 assay relative to control. Type of data set: toxicity, cell-based. Conditions: hepg2, 0.5 h.

Structures are written as SMILES. Activity calls are given as the source filed them. No cut-off for these calls is given here. Bounds are passed on as bounds.

Sequence of Spike glycoprotein/Angiotensin-converting enzyme 2 (Q9BYF1 whole entry, looked up, other chains not shown): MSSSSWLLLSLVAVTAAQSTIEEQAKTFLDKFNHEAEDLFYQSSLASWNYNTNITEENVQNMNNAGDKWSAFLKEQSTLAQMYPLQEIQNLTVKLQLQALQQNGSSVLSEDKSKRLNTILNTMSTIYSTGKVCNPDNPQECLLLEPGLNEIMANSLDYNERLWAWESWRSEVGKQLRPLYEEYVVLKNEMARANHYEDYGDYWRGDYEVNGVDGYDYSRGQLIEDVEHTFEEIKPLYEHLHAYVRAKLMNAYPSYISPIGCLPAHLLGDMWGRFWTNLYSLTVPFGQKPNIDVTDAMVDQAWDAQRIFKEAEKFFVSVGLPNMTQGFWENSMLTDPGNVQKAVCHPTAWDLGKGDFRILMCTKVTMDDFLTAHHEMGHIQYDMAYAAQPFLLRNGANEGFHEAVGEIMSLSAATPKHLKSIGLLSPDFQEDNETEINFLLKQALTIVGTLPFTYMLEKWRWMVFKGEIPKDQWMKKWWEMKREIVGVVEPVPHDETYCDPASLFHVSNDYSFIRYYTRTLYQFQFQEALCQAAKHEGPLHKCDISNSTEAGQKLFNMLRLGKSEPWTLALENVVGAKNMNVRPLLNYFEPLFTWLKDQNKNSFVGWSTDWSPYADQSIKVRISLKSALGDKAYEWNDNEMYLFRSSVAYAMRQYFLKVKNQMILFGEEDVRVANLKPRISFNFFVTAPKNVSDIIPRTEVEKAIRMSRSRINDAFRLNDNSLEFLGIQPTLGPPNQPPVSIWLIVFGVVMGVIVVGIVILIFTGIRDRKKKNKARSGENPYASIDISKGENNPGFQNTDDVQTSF

Consider `O=c1c(OCc2ccccc2)c(-c2ccc(OCc3ccccc3)c(OCc3ccccc3)c2)oc2cc(OCc3ccccc3)cc(O)c12`, for which the inhibition in data set [1] was under 50%.

With `CCCOc1cc(O)c2c(=O)c(OCCC)c(-c3ccc(OCCC)c(O)c3)oc2c1`, the inhibition in data set [2] was over 50%.

`CCOc1cc(O)c2c(=O)c(OCC)c(-c3ccc(OCC)c(O)c3)oc2c1` yielded an inhibition in [2] of over 50%.

`O=c1c(OCc2ccc(F)cc2)c(-c2ccc(OCc3ccc(F)cc3)c(OCc3ccc(F)cc3)c2)oc2cc(OCc3ccc(F)cc3)cc(O)c12` registered an inhibition in [1] of under 50%.

`O=C(Oc1cc(O)c2c(=O)c(OC(=O)c3ccccc3)c(-c3ccc(OC(=O)c4ccccc4)c(O)c3)oc2c1)c1ccccc1` came in with an inhibition in [2] of over 50%.

For the molecule `O=c1c(O)c(-c2ccc(O)c(O)c2)oc2cc(O)cc(O)c12` [QUERCETIN], the results for the Activity in data set [3], in data set [5] and in data set [6] were 12.93%, 1.74% and 1.56%, respectively. The inhibition entry in data set [4] is “inactive”.

In the case of `C=CCOc1cc(O)c2c(=O)c(OCC=C)c(-c3ccc(OCC=C)c(O)c3)oc2c1`, the inhibition in [2] was over 50%.

With `CC(=O)Oc1cc(O)c2c(=O)c(OC(C)=O)c(-c3ccc(OC(C)=O)c(O)c3)oc2c1`, the inhibition in data set [2] is over 50%.

`CCC(=O)Oc1cc(O)c2c(=O)c(OC(=O)CC)c(-c3ccc(OC(=O)CC)c(O)c3)oc2c1`: the Activity in [7] is given as 0.21%; in data set [8] it was 1.95%; in data set [9] it was 0.26%. In addition, in data set [10], 3.28 µM corresponded to half-maximal inhibition (IC50). Further, in data set [11], the inhibition entry is “Dose-dependent-effect”.

For `CCC(=O)Oc1cc(O)c2c(=O)c(OC(=O)CC)c(-c3ccc(OC(=O)CC)c(OC(=O)CC)c3)oc2c1`, the inhibition in data set [2] is over 50%.

`CC(=O)Oc1cc(O)c2c(=O)c(OC(C)=O)c(-c3ccc(OC(C)=O)c(OC(C)=O)c3)oc2c1` registered an inhibition in [2] of over 50%.

Consider `O=c1c(OCc2ccc(F)cc2)c(-c2ccc(OCc3ccc(F)cc3)c(O)c2)oc2cc(OCc3ccc(F)cc3)cc(O)c12`, for which the Activity in data set [12] was 1.21%; in data set [13], 0.4%; in [14], 1.29%. The molecule further displayed an IC50 in [10] of 7.52 µM. Further, the inhibition result in [11] is “Dose-dependent-effect”.

`O=c1c(OCc2ccccc2)c(-c2ccc(OCc3ccccc3)c(O)c2)oc2cc(OCc3ccccc3)cc(O)c12` registered an inhibition in [2] of over 50%.

`C=CCOc1cc(O)c2c(=O)c(OCC=C)c(-c3ccc(OCC=C)c(OCC=C)c3)oc2c1`: the Activity is reported as 0.04% in [15], 0% in [16] and 1.83% in [17]. The molecule further gave an IC50 in data set [10] of 2.22 µM. Further, the inhibition entry in [11] is “Dose-dependent-effect”.

`O=C(Oc1cc(O)c2c(=O)c(OC(=O)c3ccccc3)c(-c3ccc(OC(=O)c4ccccc4)c(OC(=O)c4ccccc4)c3)oc2c1)c1ccccc1`: the inhibition in [1] was under 50%.

For `O=C1OC2(c3ccccc31)c1cc(I)c(O)c(I)c1Oc1c2cc(I)c(O)c1I` [ERYTHROSINE], it took 6.16 µM to reach half-maximal inhibition in [10] (IC50). The inhibition entry in data set [11] was “Dose-dependent-effect”.

Turning to `CCOc1cc(O)c2c(=O)c(OCC)c(-c3ccc(OCC)c(OCC)c3)oc2c1`, the results for the Activity in data set [18], in [19] and in [20] were 1.47%, 0.11% and 5.5%, respectively. This molecule also returned an IC50 in data set [10] of 5 µM. The inhibition entry in data set [11] is “Dose-dependent-effect”.

Consider `CCCOc1cc(O)c2c(=O)c(OCCC)c(-c3ccc(OCCC)c(OCCC)c3)oc2c1`, for which the Activity in data set [21] is on record as 1.05%; in data set [22], 1.71%; in data set [23], 0.39%. The same molecule displayed a half-maximal inhibitory concentration (IC50) in [10] of 25.7 µM. Also, the inhibition entry in data set [11] is “Dose-dependent-effect”.
